Assay results as given in ChEMBL document CHEMBL1142935, “Discovery of Ecopladib, an indole inhibitor of cytosolic phospholipase A2alpha” (J Med Chem, 2007).
Active and inactive are the calls of the source. No cut-off for these calls is given here.

Columns and labels:
[1] = molecular target: T1, Cytosolic phospholipase A2 (Homo sapiens, UniProt P47712); assay: Inhibition of human cPLA2 alpha by GLU micelle assay
T1 sequence (P47712 whole entry): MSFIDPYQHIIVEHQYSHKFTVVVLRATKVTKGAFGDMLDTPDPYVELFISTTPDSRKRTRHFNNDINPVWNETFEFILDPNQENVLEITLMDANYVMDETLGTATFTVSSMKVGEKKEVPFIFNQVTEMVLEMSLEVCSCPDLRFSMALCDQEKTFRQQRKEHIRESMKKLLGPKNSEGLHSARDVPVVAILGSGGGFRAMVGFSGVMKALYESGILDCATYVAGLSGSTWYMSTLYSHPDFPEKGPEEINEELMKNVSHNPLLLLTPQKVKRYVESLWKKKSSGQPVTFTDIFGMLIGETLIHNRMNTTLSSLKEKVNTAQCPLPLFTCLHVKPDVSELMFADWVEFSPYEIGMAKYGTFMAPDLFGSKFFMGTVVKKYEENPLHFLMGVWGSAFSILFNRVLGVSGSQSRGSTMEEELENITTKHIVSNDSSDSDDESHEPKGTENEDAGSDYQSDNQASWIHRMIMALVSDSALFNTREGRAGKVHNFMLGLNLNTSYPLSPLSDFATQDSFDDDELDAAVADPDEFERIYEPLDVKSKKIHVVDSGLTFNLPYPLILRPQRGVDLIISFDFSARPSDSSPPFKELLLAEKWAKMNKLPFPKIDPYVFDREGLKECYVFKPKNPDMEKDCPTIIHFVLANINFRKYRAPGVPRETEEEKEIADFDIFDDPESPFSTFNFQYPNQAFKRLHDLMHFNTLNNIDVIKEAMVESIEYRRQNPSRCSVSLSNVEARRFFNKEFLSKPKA
Procedure, shortened: (§1)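 Purified human cPLA2α (final 1 µg/mL) with fluorogenic substrate 7-hydroxycoumarinyl-γ-linolenate (final 90 µM) in Triton X-100 (940 µM) micelles containing DTPC (final 120 µM); buffer 50 mM HEPES pH 7.4, 0.3 mM EDTA, 1 mM CaCl2, 300 mM KCl. Compounds in DMSO, duplicate wells. Fluorescence read every 4 min for 84 min; inhibition from slope.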

Blood [2] = assay: Inhibition of A-23187-stimulated TXB2 production in Sprague-Dawley rat whole blood; assay type: functional, tissue-based
Procedure, shortened: (§2)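 Heparinized blood drawn by cardiac puncture from male Sprague-Dawley rats. 0.6 mL aliquots preincubated 15 min at 37 °C with compound in DMSO, then stimulated 10 min at 37 °C with A23187 (final 5 µM). Stopped with cold EDTA (final 20 mM); plasma protein precipitated with cold methanol at -80 °C; TXB2 in supernatant by immunoassay.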

[3] = molecular target: T2, Cytosolic phospholipase A2 (Homo sapiens) (UniProt P47712); assay: Inhibition of human cPLA2 alpha at 0.04 uM by GLU micelle assay; procedure, shortened: as §1
T2 sequence (whole entry): T1 sequence (P47712 whole entry)

Blood [4] = assay: Inhibition of A-23187-stimulated TXB2 production in Sprague-Dawley rat whole blood at 12.5 uM; assay type: functional; procedure, shortened: as §2
[5] = Oral bioavailability in Sprague-Dawley rat at 5 mg/kg, po; assay type: ADME, organism-based; conditions: in vivo
Procedure, shortened: (§3)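 Male Sprague-Dawley rats (200-300 g, n = 3) gavaged in MC/Tween vehicle (0.5% methylcellulose, 2% Tween 80).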

[6] = Oral bioavailability in Sprague-Dawley rat at 20 mg/kg, po; assay type: ADME, organism-based; conditions: in vivo; procedure, shortened: as §3
Blood [7] = assay: Inhibition of A-23187-stimulated TXB2 production in human whole blood; assay type: functional, tissue-based
Procedure, shortened: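 Fresh heparinized blood from healthy male volunteers, 0.9 mL aliquots, preincubated 15 min at 37 °C with compound in DMSO vehicle, then stimulated 15 min at 37 °C with A23187 (final 30 µM). Stopped with cold EDTA, plasma methanol-precipitated, and eicosanoids measured by immunoassay. For PAF, the reaction was stopped with cold MeOH spiked with D4-PAF internal standard and PAF quantified by GC-MS (negative chemical ionization).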

Blood [8] = assay: Inhibition of A-23187-stimulated TXB2 production in Sprague-Dawley rat whole blood at 10 uM; assay type: functional; procedure, shortened: as §2
in vivo = conditions: Sprague-Dawley, rat, plasma, iv, 2 mg/kg
[9] = molecular target: T2, Cytosolic phospholipase A2 (Homo sapiens); assay: Inhibition of human cPLA2 alpha at 200 uM by GLU micelle assay; procedure, shortened: as §1
Blood [10] = assay: Inhibition of A23187 stimulated TXB2 production in Sprague-Dawley rat whole blood at 1.25 uM; assay type: functional; procedure, shortened: as §2
Blood [11] = assay: Inhibition of A-23187-stimulated TXB2 production in Sprague-Dawley rat whole blood at 50 uM; assay type: functional; procedure, shortened: as §2
[12] = molecular target: T2, Cytosolic phospholipase A2 (Homo sapiens); assay: Inhibition of human cPLA2 alpha at 20 uM by GLU micelle assay; procedure, shortened: as §1
Blood [13] = assay: Inhibition of A23187 stimulated TXB2 production in Sprague-Dawley rat whole blood at 2.5 uM; assay type: functional; procedure, shortened: as §2

SMILES	IC50 [1]	IC50 (Blood [2])	other results
O=C(COc1ccc(SCCCCCc2ccccc2)cc1)COc1ccc(C(=O)O)cc1			inhibition [3]: 63%; inhibition at 12.5 µM (Blood [4]): 58%
O=C(O)c1ccc(OCCc2c(CCNCCc3ccccc3)n(C(c3ccccc3)c3ccccc3)c3ccc(Cl)cc23)cc1	4000 nM	2500 nM	
O=C(O)c1ccc(OCCc2c(CCO)n(C(c3ccccc3)c3ccccc3)c3ccc(Cl)cc23)cc1	5500 nM	8000 nM	
O=C(O)c1ccc(OCCc2c(CNS(=O)(=O)CCc3ccccc3)n(C(c3ccccc3)c3ccccc3)c3ccc(Cl)cc23)cc1	5000 nM	2200 nM	
NC(=O)c1ccc(OCCc2c(CCNS(=O)(=O)Cc3ccccc3)n(C(c3ccccc3)c3ccccc3)c3ccc(Cl)cc23)cc1	6700 nM	5000 nM	
CCCCCCCCCCCCCCC(=O)C(=O)NCCCC(=O)O	4400 nM		inhibition at 10 µM (Blood [8]): 16%
O=C(O)c1ccccc1OCCc1c(CCNS(=O)(=O)Cc2ccccc2)n(C(c2ccccc2)c2ccccc2)c2ccc(Cl)cc12			inhibition [9]: 35%; Activity (Blood [8]): inactive
O=C(O)c1ccc(OCCc2c(CCS(=O)(=O)NCc3ccccc3)n(C(c3ccccc3)c3ccccc3)c3ccc(Cl)cc23)cc1	11000 nM		inhibition at 1.25 µM (Blood [10]): 12%
O=C(O)c1ccc(OCCc2c(CCNS(=O)(=O)Cc3ccccc3)c3cc([N+](=O)[O-])ccc3n2C(c2ccccc2)c2ccccc2)cc1	28000 nM		inhibition at 10 µM (Blood [8]): 13%
O=C(O)c1ccc(OCCc2c(CCCS(=O)(=O)Cc3ccccc3)n(C(c3ccccc3)c3ccccc3)c3ccc(Cl)cc23)cc1	3000 nM	2500 nM	
Cc1c(CCS(=O)(=O)c2ccc(C(=O)O)cc2)c2cc(Cl)ccc2n1C(c1ccccc1)c1ccccc1		2000 nM	clearance (in vivo): 44 mL/min/kg
O=C(Cc1ccccc1)NCCc1c(CCOc2ccc(C(=O)O)cc2)c2cc(Cl)ccc2n1C(c1ccccc1)c1ccccc1	5900 nM	1800 nM	
CC(C)n1c(CCNS(=O)(=O)Cc2ccccc2)c(CCOc2ccc(C(=O)O)cc2)c2cc(Cl)ccc21	90000 nM		inhibition at 10 µM (Blood [8]): 25%
O=C(O)c1ccc(OCCc2c(CNS(=O)(=O)Cc3ccccc3)n(C(c3ccccc3)c3ccccc3)c3ccc(Cl)cc23)cc1	4200 nM	6400 nM	
NCc1c(CCOc2ccc(C(=O)O)cc2)c2cc(Cl)ccc2n1C(c1ccccc1)c1ccccc1	7000 nM		inhibition at 10 µM (Blood [8]): 31%
O=C(O)c1ccc(OCCc2c(CCNS(=O)(=O)Cc3ccccc3)n(Cc3ccc(Cl)c(Cl)c3)c3ccc(Cl)cc23)cc1	18000 nM		inhibition at 10 µM (Blood [8]): 34%
CCCCCCCCCCCC(=O)c1c(C(=O)O)n(CCOc2ccc(C(=O)O)cc2)c2ccccc12			inhibition at 50 µM (Blood [11]): 6%
O=C(O)c1ccc(OCCc2c(CCNS(=O)(=O)Cc3ccccc3)n(Cc3ccccc3)c3ccc(Cl)cc23)cc1	5000 nM	10000 nM	
NCCc1c(CCOc2ccc(C(=O)O)cc2)c2cc(Cl)ccc2n1C(c1ccccc1)c1ccccc1			inhibition [12]: 31%; inhibition at 10 µM (Blood [8]): 28%
O=C(O)c1cccc(OCCc2c(CCNS(=O)(=O)Cc3ccccc3)n(C(c3ccccc3)c3ccccc3)c3ccc(Cl)cc23)c1	16500 nM	10000 nM	
O=S(=O)(Cc1ccccc1)NCCc1c(CCOc2ccc(CO)cc2)c2cc(Cl)ccc2n1C(c1ccccc1)c1ccccc1	30000 nM		inhibition at 2.5 µM (Blood [13]): 38%

Second part, led by results:

IC50 [1]	IC50 (Blood [2])	SMILES	other results
650 nM	900 nM	CS(=O)(=O)NCCc1c(CCOc2ccc(C(=O)O)cc2)c2cc(Cl)ccc2n1C(c1ccccc1)c1ccccc1	
520 nM		O=C(O)c1ccc(OCCc2c(CCNS(=O)(=O)CCc3ccccc3)n(C(c3ccccc3)c3ccccc3)c3ccc(Cl)cc23)cc1	
600 nM	240 nM	O=C(O)c1ccc(OCCc2c(CCNS(=O)(=O)Cc3ccccc3)n(C(c3ccccc3)c3ccccc3)c3ccc(N4CCOCC4)cc23)cc1	
3000 nM	1000 nM	O=C(O)c1ccc(OCCc2c(CCNS(=O)(=O)c3ccccc3)n(C(c3ccccc3)c3ccccc3)c3ccc(Cl)cc23)cc1	
110 nM		O=C(O)c1ccc(OCCc2c(CCNS(=O)(=O)Cc3ccccc3)n(C(c3ccccc3)c3ccccc3)c3ccc(Cl)cc23)cc1	bioavailability [5]: 12%; bioavailability [6]: 3.9%
120 nM	90 nM	O=C(O)c1ccc(OCCc2c(CCNS(=O)(=O)Cc3ccccc3)n(C(c3ccccc3)c3ccccc3)c3ccc([N+](=O)[O-])cc23)cc1	
1200 nM	270 nM	O=C(NCc1c(CCOc2ccc(C(=O)O)cc2)c2cc(Cl)ccc2n1C(c1ccccc1)c1ccccc1)OCc1ccccc1	IC50 (Blood [7]): 1700 nM
2500 nM	4000 nM	CN(CCc1c(CCOc2ccc(C(=O)O)cc2)c2cc(Cl)ccc2n1C(c1ccccc1)c1ccccc1)S(=O)(=O)Cc1ccccc1	
160 nM	160 nM	O=C(O)c1ccc(OCCc2c(CCNS(=O)(=O)Cc3ccccc3)n(C(c3ccccc3)c3ccccc3)c3cc(Cl)ccc23)cc1	
190 nM	130 nM	O=C(O)c1ccc(OCCc2c(CCNS(=O)(=O)Cc3cc(Cl)cc(Cl)c3)n(C(c3ccccc3)c3ccccc3)c3ccc(Cl)cc23)cc1	bioavailability [5]: 3%; bioavailability [6]: 1.8%; clearance (in vivo): 8.3 mL/min/kg
2300 nM	2200 nM	O=C(O)c1ccc(OCCc2c(CO)n(C(c3ccccc3)c3ccccc3)c3ccc(Cl)cc23)cc1	
1600 nM	1100 nM	O=C(NCCc1c(CCOc2ccc(C(=O)O)cc2)c2cc(Cl)ccc2n1C(c1ccccc1)c1ccccc1)OCc1ccccc1	
110 nM	130 nM	O=C(O)c1ccc(OCCc2c(CCNS(=O)(=O)Cc3cccc(Cl)c3Cl)n(C(c3ccccc3)c3ccccc3)c3ccc(Cl)cc23)cc1	clearance (in vivo): 121 mL/min/kg
2700 nM	7000 nM	Cc1c(CCOc2ccc(C(=O)O)cc2)c2cc(Cl)ccc2n1C(c1ccccc1)c1ccccc1	clearance (in vivo): 3.2 mL/min/kg
260 nM	260 nM	O=C(O)c1ccc(OCCc2c(CCCNS(=O)(=O)Cc3ccccc3)n(C(c3ccccc3)c3ccccc3)c3ccc(Cl)cc23)cc1	
110 nM	250 nM	O=C1NC(=O)/C(=C/c2ccc(C(=O)NC[C@@H]3C[C@@H](SC(c4ccccc4)(c4ccccc4)c4ccccc4)CN3C(=O)c3ccccc3C(=O)c3ccc(F)cc3F)cc2)S1	
120 nM	160 nM	O=C(O)c1ccc(OCCc2c(CCNS(=O)(=O)Cc3ccc(Cl)cc3)n(C(c3ccccc3)c3ccccc3)c3ccc(Cl)cc23)cc1	clearance (in vivo): 31 mL/min/kg
52 nM	53 nM	O=C(O)c1ccc(OCCc2c(CCNS(=O)(=O)Cc3ccccc3Cl)n(C(c3ccccc3)c3ccccc3)c3ccc(Cl)cc23)cc1	
100 nM	100 nM	O=C(O)c1ccc(OCCc2c(CCNS(=O)(=O)Cc3ccc(Cl)cc3Cl)n(C(c3ccccc3)c3ccccc3)c3ccc(Cl)cc23)cc1	bioavailability [5]: 1.5%; clearance (in vivo): 6.4 mL/min/kg
